Published values of several laboratories.
Protocols differ between the studies behind these lines.
Target: Serine/threonine-protein kinase MRCK beta (CDC42BPB, Homo sapiens, UniProt Q9Y5S2)

SMILES	observed	mode	method	concentration	quantity	value
CCN(CC)CCNC(=O)c1c(C)[nH]c(/C=C2\C(=O)Nc3ccc(Cl)cc32)c1C	enzyme activity	inhibitor	–	0.5 µM	remaining activity	96.1%
CCN(CC)CCNC(=O)c1c(C)[nH]c(/C=C2\C(=O)Nc3ccc(F)cc32)c1C	enzyme activity	inhibitor	–	0.3 µM	inhibition	8%
CCN(CC)c1ccc(C2=NNC(=O)CC2C)cc1[N+](=O)[O-] (centres unmarked)	enzyme activity	inhibitor	–	10 µM	remaining activity	101%
CS(=O)(=O)c1cc(C2(NC(=O)c3cncc4c3cnn4-c3ccc(F)cc3)CC2)ccn1	cell-free assay	–	competition with immobilised ligand	1 µM	remaining binding	100%
CCCS(=O)(=O)Nc1ccc(F)c(C(=O)c2c[nH]c3ncc(-c4ccc(Cl)cc4)cc23)c1F	enzyme activity	inhibitor	–	1 µM	inhibition	< 10%
CNC(=O)c1cc(Oc2ccc(NC(=O)Nc3ccc(Cl)c(C(F)(F)F)c3)cc2)ccn1	enzyme activity	inhibitor	–	0.3 µM	inhibition	12%
CC/C(=N\NC(=O)NCc1cccc(O)c1)c1ccc(O)c(C)c1O	enzyme activity	inhibitor	–	0.1 µM	inhibition	84.3%
CN([C@@H]1CCc2c(CC(=O)O)c3cc(S(C)(=O)=O)ccc3n2C1)S(=O)(=O)c1ccc(F)cc1	cell-free assay	–	competition with immobilised ligand	1 µM	remaining binding	100%
Oc1cccc(-c2nc(N3CCOCC3)c3oc4ncccc4c3n2)c1	cell-free assay	–	–	0.5 µM	remaining signal	99.4%
COc1cc2ncnc(Nc3ccc(Oc4ccccc4)cc3C)c2cc1OC	enzyme activity	inhibitor	–	1 µM	inhibition	-5%
Cc1ccc(Nc2nccc(N(C)c3ccc4c(C)n(C)nc4c3)n2)cc1S(N)(=O)=O	enzyme activity	inhibitor	–	0.3 µM	inhibition	9%
CN(c1ccnc(CNc2nc(Nc3ccc4c(c3)CC(=O)N4)ncc2C(F)(F)F)n1)S(C)(=O)=O	cell-free assay	–	competition with immobilised ligand	1 µM	remaining binding	100%
O=C1Nc2ccc(Cl)cc2C1=Cc1cc(Cl)c(O)c(Cl)c1	cell-free assay	–	–	0.5 µM	remaining signal	91.4%
Cc1cc(NC(=O)c2cccc3cc(-c4cccc5[nH]nc(N)c45)ccc23)ccc1F	enzyme activity	inhibitor	–	0.1 µM	activity vs control	100%
O=C1NC(=O)c2cc(Nc3ccc(F)cc3)c(Nc3ccc(F)cc3)cc21	cell-free assay	–	–	0.5 µM	remaining signal	100%
CSc1cccnc1N1CCN(Cc2nc3ccccc3[nH]2)CC1	cell-free assay	–	competition with immobilised ligand	1 µM	remaining binding	100%
c1ccc(CNc2nc(N3CCOc4ccccc43)nc3c2CCCC3)cc1	target engagement in cells	inhibitor	chemoproteomics	20 mM	inhibition	-0.5%
CNCc1ccccc1-c1csc([C@H](C)Nc2nc(C)nc3cc(OC)c(OC)cc23)c1	cell-free assay	–	competition with immobilised ligand	1 µM	remaining binding	100%
O=C(Nc1cnn(-c2csc(C(=O)NC3COC3)c2)c1)Nc1c(F)cccc1Cl	enzyme activity	inhibitor	–	5 µM	remaining activity	89%
Cc1ccc(C(=O)Nc2ccc(CN3CCN(C)CC3)c(C(F)(F)F)c2)cc1C#Cc1cnc2cccnn12	enzyme activity	inhibitor	–	23.5 nM	remaining activity	95%
CCc1ccccc1C(=O)Nc1n[nH]c2c(C)c(F)c(C3C(C#N)=C(C)N(C)C(C)=C3C#N)cc12	cell-free assay	–	competition with immobilised ligand	1 µM	remaining binding	100%
Cc1cnc(NC2CCOCC2)nc1-n1cnc(C(=O)NC(CN)c2cc(F)cc(Cl)c2)c1 (centres unmarked)	enzyme activity	inhibitor	radiometric	1 µM	remaining activity	59%
Cc1nc(N2CC[C@@H](O)C2)ncc1-c1cc(C(F)(F)F)cc2[nH]ncc12	cell-free assay	–	competition with immobilised ligand	1 µM	remaining binding	100%
CC(C)(C)c1nc(-c2cccc(NS(=O)(=O)c3c(F)cccc3F)c2F)c(-c2ccnc(N)n2)s1	enzyme activity	inhibitor	radiometric	1 µM	remaining activity	98%
COc1cccc(CNC(=O)c2nc3scc(COCc4ccc(C(=O)O)cc4)c3c(=O)[nH]2)c1	cell-free assay	–	competition with immobilised ligand	1 µM	remaining binding	99.5%
CCCOc1ccc(OC)c(F)c1C(=O)c1ccc(C(=O)N[C@@H]2CNC[C@H]2NC(=O)c2ccc3[nH]ncc3c2)cc1	enzyme activity	inhibitor	–	10 µM	remaining activity	0%
